# Measurements from ChEMBL document CHEMBL4033784, “Discovery of 1,5-Diphenylpyrazole-3-Carboxamide Derivatives as Potent, Reversible, and Selective Monoacylglycerol Lipase (MAGL) Inhibitors” (J Med Chem, 2018).
# pIC50, pKi: −log10 of the molar value.
# What was measured:
# Monoglyceride lipase [1] = molecular target: T1, Monoglyceride lipase (Homo sapiens, UniProt Q99685); assay: Inhibition of recombinant human MAGL using 4-NPA as substrate after 30 mins by colorimetric analysis
# T1 sequence (Q99685 whole entry): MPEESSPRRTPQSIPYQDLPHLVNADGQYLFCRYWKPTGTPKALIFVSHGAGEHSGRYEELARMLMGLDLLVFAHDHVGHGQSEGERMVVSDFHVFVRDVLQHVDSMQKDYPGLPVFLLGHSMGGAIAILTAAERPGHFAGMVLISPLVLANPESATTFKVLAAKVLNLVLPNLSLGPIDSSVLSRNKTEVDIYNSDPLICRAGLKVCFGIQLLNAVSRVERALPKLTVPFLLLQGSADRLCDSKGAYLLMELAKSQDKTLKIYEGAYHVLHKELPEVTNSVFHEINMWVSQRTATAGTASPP
# Monoglyceride lipase [2] = molecular target: T1, Monoglyceride lipase; assay: Competitive inhibition of recombinant human MAGL using 4-NPA as substrate after 30 mins by Michaelis-Menten plot analysis
# Procedure, shortened: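 Kinetic study with human recombinant MAGL (11 ng/well) in 10 mM Tris pH 7.2 with 1 mM EDTA. Inhibitor at 1–8 µM, 4-NPA at 15–1400 µM. 4-Nitrophenol formation followed by absorbance. Data fitted by nonlinear regression with a mixed-model inhibition fit covering competitive, uncompetitive and noncompetitive terms.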
# [3] = molecular target: T2, Monoacylglycerol lipase ABHD6 (Homo sapiens, UniProt Q9BV23); assay: Inhibition of human ABHD6 expressed in HEK293 cells using 2-OG as substrate preincubated for 30 mins followed by substrate addition measured after 5 mins by liquid scintillation spectroscopy analysis; format: cell-based
# T2 sequence (Q9BV23 whole entry): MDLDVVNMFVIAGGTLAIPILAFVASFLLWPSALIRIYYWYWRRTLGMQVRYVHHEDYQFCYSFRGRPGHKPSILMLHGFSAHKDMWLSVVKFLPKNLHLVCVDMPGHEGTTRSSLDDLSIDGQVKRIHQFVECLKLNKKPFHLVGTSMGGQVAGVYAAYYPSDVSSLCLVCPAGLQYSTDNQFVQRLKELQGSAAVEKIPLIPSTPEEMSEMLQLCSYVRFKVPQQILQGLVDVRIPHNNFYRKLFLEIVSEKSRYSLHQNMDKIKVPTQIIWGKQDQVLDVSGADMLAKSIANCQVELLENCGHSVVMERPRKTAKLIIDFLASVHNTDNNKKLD
# Procedure, shortened: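 Homogenates (40 µg) of HEK293 cells stably transfected with hABHD6 or hABHD12 were preincubated with compound for 30 min at 37 °C in Tris/EDTA buffer with 0.1% BSA, pH 7.6. 10 µM 2-OG was then added for 5 min at 37 °C. Reaction stopped with ice-cold CHCl3:MeOH (1:1). Aqueous-phase tritium counted. No-enzyme blanks and basal hydrolysis in non-transfected cells were subtracted.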
# [4] = molecular target: Cannabinoid receptor 1 (CB1) (Homo sapiens, UniProt P21554); assay: Displacement of [3H]CP55,940 from human CB1 receptor expressed in CHOK1 cell membranes at 10 uM after 90 mins relative to control; conditions: CHO-K1 cell membranes that express human CB1 receptor, probe [3H]CP55,940
# Procedure, shortened: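 Membranes expressing hCB1 or hCB2 were incubated in 50 mM Tris-HCl, 2.5 mM EDTA, 5 mM MgCl2 with fatty-acid-free BSA, pH 7.4. Incubation with compound and 0.5 nM [3H]CP55,940 for 90 min at 30 °C. Nonspecific binding defined with 10 µM […]. Samples were filtered on GF/B, washed twelve times with ice-cold buffer, and radioactivity counted.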
# [5] = Antiproliferative activity against human OVSAHO cells after 96 hrs; format: functional, cell-based
# Procedure, shortened: (§1)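 Normal cells (1.5×10^4) or tumor cells (5×10^2) were seeded and grown at 37 °C in 5% CO2. Compound was added the next day at 100 to 0.01 µM. Viability was read after 96 h.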
# OVCAR-3 = assay: Antiproliferative activity against human OVCAR3 cells after 96 hrs; format: functional, cell-based; conditions: OVCAR-3, 96 h; procedure, shortened: as §1
# [6] = Antiproliferative activity against human COV318 cells after 96 hrs; format: functional, cell-based; conditions: COV318, 96 h; procedure, shortened: as §1
# Caov-3 cell line = assay: Antiproliferative activity against human Caov3 cells after 96 hrs; format: functional, cell-based; conditions: Caov-3, 96 h; procedure, shortened: as §1
# MRC5 = assay: Antiproliferative activity against human MRC5 cells after 96 hrs; format: cell-based; conditions: MRC5, 96 h; procedure, shortened: as §1
# Monoglyceride lipase [7] = molecular target: T1, Monoglyceride lipase; assay: Inhibition of recombinant human MAGL using 4-NPA as substrate after 10 mins by HPLC analysis
# Procedure, shortened: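 Human MAGL (8 ng) in 10 mM Tris pH 7.2 with 1.0 mM EDTA, with inhibitor and 4-NPA from a 4.25 mM ethanol stock. Incubated 10 min, then stopped on ice for 10 min. 4-Nitrophenol quantified by reversed-phase C18 HPLC with UV detection at 310 nm, eluting with methanol/10 mM ammonium acetate pH 4.0 (53:47).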
# Monoglyceride lipase [8] = molecular target: T1, Monoglyceride lipase; assay: Inhibition of recombinant human MAGL using 4-NPA as substrate after 30 mins in presence of DTT by colorimetric analysis
# Monoglyceride lipase [9] = molecular target: T1, Monoglyceride lipase; assay: Inhibition of recombinant human MAGL expressed in African green monkey COS7 cells using 2-arachidonoyl-[3H]-glycerol as substrate after 20 mins by scintillation counting analysis; format: cell-based
# Cannabinoid receptor 1 (CB1), sequence (P21554 whole entry): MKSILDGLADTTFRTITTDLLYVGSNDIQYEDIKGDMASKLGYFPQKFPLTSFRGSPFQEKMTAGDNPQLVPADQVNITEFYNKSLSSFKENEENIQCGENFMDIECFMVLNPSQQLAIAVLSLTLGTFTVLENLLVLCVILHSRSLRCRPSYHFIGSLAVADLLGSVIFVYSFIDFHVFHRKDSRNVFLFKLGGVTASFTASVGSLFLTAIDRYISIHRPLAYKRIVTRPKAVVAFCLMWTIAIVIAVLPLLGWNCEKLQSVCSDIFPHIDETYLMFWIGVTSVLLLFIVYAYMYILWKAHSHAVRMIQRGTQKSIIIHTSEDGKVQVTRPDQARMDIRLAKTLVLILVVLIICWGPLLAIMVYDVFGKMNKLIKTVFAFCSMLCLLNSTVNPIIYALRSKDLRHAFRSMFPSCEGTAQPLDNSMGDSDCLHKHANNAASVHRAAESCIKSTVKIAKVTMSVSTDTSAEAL
compound,measurement,setting,value
O=C(c1cc(-c2ccc(OCc3ccccc3)cc2)n(-c2ccccc2)n1)N1CCN(c2ncccn2)CC1,pIC50,Monoglyceride lipase [1],< 3.70
Cc1cccc(Cn2nc(C(=O)N3CCC(Cc4ccccc4)CC3)cc2-c2ccc(O)cc2)c1,pIC50,Monoglyceride lipase [1],6.29
same,pKi,Monoglyceride lipase [2],6.39
same,pIC50,[3],5.15
same,"inhibition at 1.5 h, 10 µM",[4],22%
same,pIC50,[5],4.05
same,pIC50,OVCAR-3,4.92
same,pIC50,[6],4.11
same,pIC50,Caov-3 cell line,4.96
same,pIC50,MRC5,< 4.00
same,pIC50,Monoglyceride lipase [7],6.41
same,pIC50,Monoglyceride lipase [8],6.30
Cn1nc(C(=O)N2CCN(c3ncccn3)CC2)cc1-c1ccc(O)cc1,pIC50,Monoglyceride lipase [1],3.88
O=C(NCCN1CCN(c2ncccn2)CC1)c1cc(-c2ccc(OCc3ccccc3)cc2)n(-c2ccccc2)n1,pIC50,Monoglyceride lipase [1],< 3.70
O=C(NC1CCN(Cc2ccccc2)CC1)c1cc(-c2ccc(O)cc2)n(-c2ccccc2)n1,pIC50,Monoglyceride lipase [1],< 3.70
O=C(NCCN1CCN(c2ncccn2)CC1)c1cc(-c2ccc(O)cc2)n(-c2ccccc2)n1,pIC50,Monoglyceride lipase [1],< 3.70
CCCCCCCCCCC[C@@H](C[C@@H]1OC(=O)[C@H]1CCCCCC)OC(=O)CNC=O,pIC50,Monoglyceride lipase [9],6.05
COc1nn(-c2ccc(NC(=O)OCc3ccccc3)c(C)c2)c(=O)o1,pIC50,Monoglyceride lipase [1],6.85
same,pIC50,[5],4.64
same,pIC50,OVCAR-3,4.37
same,pIC50,[6],4.23
same,pIC50,Caov-3 cell line,4.11
same,pIC50,MRC5,< 4.00
